Bioassay records deposited in PubChem BioAssay by several laboratories.
The list is not random: actives were taken first. Their share in the collection is about 2.6%.
Scp-1 inhibitor: Scp-1 phosphatase inhibitors, primary screen, biochemical, colorimetric, uHTS; inhibition, % at 20 µM; Recombinant Scp1, phosphopeptide, malachite green phosphate absorbance; actives 0.88% (n = 340,000);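 active = inhibition above about 50% at 20 µM, limit read from the data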
Target sequence (Q9GZU7 76-261 limits assumed): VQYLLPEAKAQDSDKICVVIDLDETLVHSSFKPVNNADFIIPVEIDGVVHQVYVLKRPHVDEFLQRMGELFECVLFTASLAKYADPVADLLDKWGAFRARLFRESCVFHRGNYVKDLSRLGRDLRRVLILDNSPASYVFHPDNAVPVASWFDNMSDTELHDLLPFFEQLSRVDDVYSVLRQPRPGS
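Incubation: 45 min enzyme reaction at room temperature / System: truncated SCP-1 phosphatase (76-261aa) / Reagent: Phospho 17-mer peptide substrate / Buffer or medium: Acidic Tris acetate buffer with magnesium and detergent / Signal: absorbance at 630 nm / Doses: one concentration, 20 µM, with 1.0% DMSO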
LMPTP inh: LMPTP phosphatase inhibitors, primary screen, biochemical, fluorescence intensity, uHTS. Low molecular weight phosphotyrosine protein phosphatase (Homo sapiens), P24666. recombinant LMPTP-A, OMFP fluorogenic substrate. inhibition, % at 20 µM. actives 0.22% (n = 360,000). AID 651560, 2012;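 active = compounds that cut the enzyme signal by at least half of the control window in the single-dose screen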
Target sequence (P24666 whole entry, looked up): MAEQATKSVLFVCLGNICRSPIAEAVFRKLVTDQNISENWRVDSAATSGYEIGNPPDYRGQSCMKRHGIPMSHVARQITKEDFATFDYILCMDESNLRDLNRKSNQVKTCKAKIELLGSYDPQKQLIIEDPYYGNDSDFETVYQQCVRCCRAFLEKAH
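test system = LMPTP-A | amount = 0.625 nM LMPTP-A final | reagent = fluorogenic phosphatase substrate OMFP at 400 µM final | incubation = 50 min at room temperature | benchmarks = no-enzyme low control, uninhibited high control | medium = Bis-Tris pH 6.0, DTT, detergent | signal = fluorescence intensity of OMFP turnover product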
NadD block: inhibitors of S. aureus NadD, primary screen, biochemical, colorimetric, uHTS; inhibition, % at 20 µM; purified NadD enzyme, colorimetric absorbance read-out; actives 0.78% (n = 360,000); Nicotinate-nucleotide adenylyltransferase NadD (Staphylococcus aureus N315); AID 602399, 2012; in the data active = inhibition above about 26%
rCAG binder: binders of r(CAG) RNA repeats, primary screen, biochemical, fluorescence; r(CAG) RNA repeat, TO-PRO-1 dye displacement fluorescence; inhibition, % at 3 µM; actives 1.3% (n = 370,000); AID 651821, 2012;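 active = inhibition above the plate cutoff, the mean of all test compounds on that plate plus 3 SD, cut at about 35% in these data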;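 also: higher means more dye released from RNA so lower well fluorescence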
STEP block: STEP phosphatase inhibitors, primary screen, biochemical, fluorescence intensity, uHTS; recombinant STEP, OMFP fluorogenic substrate; inhibition, % at 20 µM; actives 0.25% (n = 360,000); AID 588621, 2011;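 active = inhibition at 20 µM, scaled per plate between control wells, above about 37%, limit read from the data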
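Material: STEP (striatal-enriched tyrosine phosphatase) enzyme, cell-free; Compound dosing: 20 µM single dose in 1% DMSO; Technique: fluorescence read at 480 nm ex / 540 nm em; Times: reaction 20 min, ambient temperature; Medium: 50 mM Bis-Tris pH 6.0 with 2.5 mM DTT and 0.005% Tween 20; Also added: OMFP at 25 µM.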
NadD inh conf: inhibitors of S. aureus NadD, confirmation, biochemical, colorimetric, single concentration; shares compounds with NadD block; purified S. aureus NadD, colorimetric enzyme assay; inhibition, % at 20 µM; actives 13% (n = 2,000); in the data active = inhibition mostly above about 42%, no sharp cut-off; inactive = mostly below about 42%
rCAG binder conf: small molecules binding CAG repeat RNA – biochemical, fluorescence, confirmation; shares compounds with rCAG binder; r(CAG) RNA repeat, TO-PRO-1 dye displacement fluorescence; inhibition, % at 3 µM; actives 70% (n = 4,300);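 active = inhibition above a per-plate cutoff, the mean inhibition of sample wells plus 3 SD, cut at about 35% in these data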;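 also: loss of TO-PRO-1 fluorescence as compound displaces dye from 1x1 AA loop RNA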
DNA CAG counter: displacement of TO-PRO-1 from CAG DNA duplex, counter-screen for rCAG RNA repeat binder project, biochemical, fluorescence, TO-PRO-1 dye, d(CAG) DNA oligo; shares compounds with rCAG binder; d(CAG) DNA oligo TO-PRO-1 dye displacement; inhibition, % at 3 µM; actives 94% (n = 4,300); AID 652068, 2013;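 active = inhibition above its plate's cutoff, the mean test-well inhibition plus 3 SD, cut at about 4.8% in these data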;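 also: hits displace the dye from DNA and so lower well fluorescence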
Large screens that a line does not name were inactive (follow-up assays come after a bar, where shown).

CC(C)(C)c1ccc(C(=O)N/C(=C\c2cccc([N+](=O)[O-])c2)C(=O)Nc2cccc(C(=O)O)c2)cc1	NadD block 31, rCAG binder 84 | NadD inh conf inactive | rCAG binder conf 75 | DNA CAG counter 44
Cc1ccc(-n2c(SCC(=O)Nc3ccc4c(c3)OCCO4)nnc2-c2cccnc2)cc1	none (no result: Scp-1 inhibitor, LMPTP inh, NadD block, STEP block)
CC1(C(=O)NS(=O)(=O)c2ccc(C#N)cc2)CCN1C(=O)Cc1cccc2ccccc12 (centres undefined)	none (no result: Scp-1 inhibitor)
CC(=O)Nc1ccc(NC(=O)C23CC4CC(C2)CC(n2cnc(Br)n2)(C4)C3)cc1	none
CCOC(=O)c1c(-c2ccc(C)cc2)csc1NC(=O)/C(C#N)=C/c1ccc(O)c(OC)c1	NadD block 59, rCAG binder 37 | NadD inh conf inactive | rCAG binder conf 74 | DNA CAG counter 48
COc1ccc(-n2c(SCC(=O)Nc3ccc(C)cc3)nc(O)c(Cc3ccccc3)c2=O)cc1	none
C[C@H]1COc2cc(Br)ccc2S(=O)(=O)N1Cc1cn(Cc2ccc(Cl)cc2)nn1	none (no result: Scp-1 inhibitor, LMPTP inh, NadD block, STEP block)
CCn1c2ccccc2c2nnc(SCC(N)=O)nc21	none
Nc1c(C(=O)Nc2ccc(S(=O)(=O)N3CCCC3)cc2)sc2nc3cc4c(cc3cc12)CCC4	NadD block 31.9, rCAG binder 38.1 | NadD inh conf inactive | rCAG binder conf inactive | DNA CAG counter 16.4
CCOC(=O)c1ccc2c(c1)[n+](CC)c(C)n2-c1ccccc1	none
CCc1nnc(NS(=O)(=O)c2ccc(N=Cc3c(C)[nH]n(-c4ccc(C)c(C)c4)c3=O)cc2)s1	NadD block 37, rCAG binder 55 | NadD inh conf 55 | rCAG binder conf 85 | DNA CAG counter 57
CCOC(=O)C1=C(C)N=c2sc(=Cc3cc(Cl)c(OCC(=O)O)c(Cl)c3)c(=O)n2C1c1cccc(OC)c1 (centres undefined)	NadD block 33.9, rCAG binder 50.1 (no result: Scp-1 inhibitor) | NadD inh conf 52.5 | rCAG binder conf 85.3 | DNA CAG counter 54.2
Cc1cc(C)c2nc(NNC(=O)c3cc(-c4cccs4)nc4ccccc34)sc2c1	NadD block 50.8, rCAG binder 37.4 | NadD inh conf inactive | rCAG binder conf 42.4 | DNA CAG counter 18.4
CS(=O)(=O)c1ccc(C(=O)Nc2nc(-c3ccco3)c(-c3ccco3)s2)cc1	NadD block 28.6, rCAG binder 88.4 | NadD inh conf inactive | rCAG binder conf inactive | DNA CAG counter 16.4
Cc1ccc(NS(=O)(=O)c2ccc(Cl)c(C(=O)Nc3ccccc3-c3nc4ccccc4[nH]3)c2)cc1C	NadD block 47, rCAG binder 47 | NadD inh conf inactive | rCAG binder conf 42 | DNA CAG counter 24
COC[C@@H]1CCCN1c1ccc2c(c1)O[C@H]1CCN(C1)S2(=O)=O	none (no result: Scp-1 inhibitor, LMPTP inh, NadD block, STEP block)
Cc1[nH]n(-c2ccc(Br)cc2)c(=O)c1C=Nc1ccc(S(=O)(=O)Nc2nccs2)cc1	NadD block 42, rCAG binder 54 | NadD inh conf inactive | rCAG binder conf 81 | DNA CAG counter 47
CCOC(=O)c1c(-c2ccccc2)csc1NC(=O)/C(C#N)=C\c1ccc(O)c(OC)c1	NadD block 35, rCAG binder 49 | NadD inh conf inactive | rCAG binder conf 64 | DNA CAG counter 36
COCCn1c(=NC(=O)c2cc(-c3cccs3)nc3ccccc23)sc2cc(S(N)(=O)=O)ccc21	NadD block 51.9, rCAG binder 35.9 | NadD inh conf 56.7 | rCAG binder conf 39.1 | DNA CAG counter 18.9
COc1ccccc1CNC(=O)COC(=O)c1cc(-c2ccco2)nc2ccccc12	Scp-1 inhibitor 83, NadD block 46, rCAG binder 41 | NadD inh conf inactive | rCAG binder conf inactive | DNA CAG counter 17
CCc1ccc(C(CC(=O)c2ccc(Cl)cc2)C(=O)O)cc1 (centres undefined)	none
COc1ccc(Cn2ccc3ccc(-c4ccc5ccn(Cc6ccccc6F)c5c4)cc32)cc1	none (no result: Scp-1 inhibitor, LMPTP inh, NadD block, STEP block)
CN(c1ccccc1)c1ccc(/C=C(/CCC(=O)O)c2nc3ccccc3s2)cc1[N+](=O)[O-]	NadD block 43.1, rCAG binder 77.3 | NadD inh conf inactive | rCAG binder conf 82.2 | DNA CAG counter 42.9
COc1cccc(C(=O)Nc2nnc(S(=O)(=O)N(C)Cc3ccc(F)cc3)s2)c1	NadD block 30, rCAG binder 70 | NadD inh conf inactive | rCAG binder conf 65 | DNA CAG counter 25
Cc1ccc([C@@H]2CC=C(C(=O)O)[C@H](c3ccc(F)cc3)N2S(=O)(=O)c2ccccc2C)cc1	NadD block 42, rCAG binder 70 | NadD inh conf inactive | rCAG binder conf 60 | DNA CAG counter 23
Cc1ccc(S(=O)(=O)N2[C@@H](c3ccc(Cl)cc3)C(C(=O)O)=CC[C@H]2c2cccc(C)c2)cc1	none
CC(C)CN1C(=O)C[C@]2(C(=O)N(C)c3ccc(NS(=O)(=O)c4ccc(F)cc4)cc32)C1c1ccccc1 (some centres undefined)	none (no result: Scp-1 inhibitor, LMPTP inh, NadD block, STEP block)
CCCCNC(=O)C[C@@H]1C(=O)N(Cc2ccc(OC)cc2)C2=CCN(C(=O)OC(C)(C)C)C[C@]21C(=O)OCC	none (no result: Scp-1 inhibitor, LMPTP inh, NadD block, STEP block)
Cc1cccc(C(=O)NNC(=O)c2cc3cc4ccccc4nc3s2)c1	none
CC(C)Cn1c(N)c(C(=O)COC(=O)c2cc(-c3ccco3)nc3ccccc23)c(=O)n(C)c1=O	NadD block 53, rCAG binder 41 | NadD inh conf inactive | rCAG binder conf 39 | DNA CAG counter 20
CCOc1ccc(N=C2SC(C(=O)Nc3ccccc3C#N)C(N)=C2C(=O)Nc2ccc(Cl)cc2)cc1 (centres undefined)	NadD block 31, rCAG binder 39 | NadD inh conf inactive | rCAG binder conf inactive | DNA CAG counter 17
Cc1ccc(Cc2cnc(N3C(=N)SC(c4ccccc4)C3=O)s2)cc1 (centres undefined)	NadD block 51, rCAG binder 64 | NadD inh conf inactive | rCAG binder conf 69 | DNA CAG counter 23
